Data from PubChem BioAssay.
Inconclusive results are not listed.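 How the source made its calls, unless noted: active means viability increase at or above a cutoff of the median across tested compounds plus 3 SD (cut at about 8.5% in these data, passing the limit was not always enough); inconclusive means some gains above the cutoff, reason not given; inactive means the rest.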

Legend:
[1] = OD615 S. cerevisiae growth inhibition, permissive medium, pilot counter-assay, permissive growth control for S. cerevisiae lifespan shortening project (AID 705;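 active means growth inhibition above 25% in both replicates, a cutoff set 3 SD above the mean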); details: OD615, 24 h, at 10 µM, stronger effect = higher value
Summary of the method: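 System: S. cerevisiae with engineered DeaD lifespan system. Medium: SC raffinose/galactose permissive medium. Doses: single compound dose of 10 µM, 0.25% DMSO final. Schedule: 24 h exposure, 30 °C. Measured by: OD615 turbidity read. Read-out: growth inhibition.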

[2] = Restrictive medium S. cerevisiae growth inhibition, OD615, pilot screen of yeast lifespan reduction project, restrictive growth control (AID 706;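 active means growth inhibition above a set limit, 3 SD over mean compound inhibition, in both replicates, cut at about 43% in these data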;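 further: modified DeaD lifespan yeast strain shifted to restrictive glucose medium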); details: OD615, 48 h, at 10 µM, stronger effect = higher value
Summary of the method: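 Assay system – genetically modified Saccharomyces cerevisiae, DeaD replicative lifespan assay strain · Medium – CSMM-D glucose medium · Doses – 10 µM compound, 0.25% DMSO · Times – 4 h pre-incubation, 48 h exposure at 30 °C · Signal – optical density at 615 nm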

[3] = viability gain of MRP-1-high H69AR cells under doxorubicin, pilot screen, MRP-1 activator project, CellTiter-Glo, duplicate (AID 807); details: H69AR viability with doxorubicin, CellTiter-Glo luminescence; at 10 µM; stronger effect = higher value;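 further: compound pretreatment 18-22 h then 72 h combined with doxorubicin; 0% = doxorubicin alone and 100% = vehicle without doxorubicin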
[4] = growth suppression of beta-catenin knockout HCT116, pilot screen, human colon tumor cells (AID 823;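 active means cell viability at or below a set limit in both duplicate runs, the limit being the all-compound median minus 4 SD, cut at about 23% in these data, passing the limit was not always enough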;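 further: 0% = wells killed by 20 µM Hyamine and 100% = untreated DMSO cell wells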); details: CellTiter-Glo, 60 h, at 10 µM, stronger effect = lower value
[5] = growth suppression of PTEN-deleted HCT116, pilot screen, cell-based, HCT116 clonal line, CellTiter-Glo (AID 824;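 active means viability at or below 27.92% in each of two runs, the all-compound median minus 4 SD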;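 further: 0% = 20 µM Hyamine control and 100% = vehicle cell control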); details: 60 h, at 10 µM, stronger effect = lower value
[6] = inhibitors of the yeast RAM network, pilot screen, dse1pr::URA3 reporter, 5-FOA selection (AID 869;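 active means inhibition over a set limit, the all-compound mean plus 3 SD, in both replicate runs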;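 further: 0% = DMSO wells with no growth and 100% = 10 µM 1-NA-PP1 with full growth; RAM network block rescues cells from 5-FOA so hits raise OD615 growth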); details: S. cerevisiae dse1pr::URA3 5-FOA growth, OD615, 2 d; at 10 µM; stronger effect = higher value; strain carries analog-sensitive mutant Cbk1 kinase
[7] = RAM signaling pathway blockade in yeast – S. cerevisiae, Pdr1DBD-CYC8 efflux-inhibited sensitized strain, primary screen (AID 1298;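 active means RAM network inhibition above 8.4% in each of two replicates, 3 SD over the compound average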;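 further: 0% = DMSO untreated cells without growth and 100% = 10 µM 1-NA-PP1 full growth; higher means more yeast growth rescued from 5-FOA killing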); details: S. cerevisiae cbk1-as DSE1-URA3 strain, 5-FOA growth OD615, 2 d; at 50 µM; stronger effect = higher value

COc1ccccc1N(CC(=O)Nc1c(C)cccc1C)S(C)(=O)=O
inactive: growth inhibition [1] -11.2% | growth inhibition [2] -8.78% | viability increase [3] -1.48% | viability [4] 101% | viability [5] 98.2% | inhibition [6] 0.715% | RAM network inhibition [7] 3.12%

O=C(Nc1ccc(SC(F)F)cc1)C1=COCCO1
inactive: growth inhibition [1] -0.035% | growth inhibition [2] 10.5% | viability increase [3] 2.59% | viability [4] 93.8% | viability [5] 90.1% | inhibition [6] 1.4% | RAM network inhibition [7] 5.17%

CC(Oc1ccccc1F)C(=O)NCCN1CCCCC1 (stereo not drawn)
inactive: growth inhibition [1] -9.04% | growth inhibition [2] -8.32% | viability increase [3] -0.4% | viability [4] 91.9% | viability [5] 93.6% | inhibition [6] 0.865% | RAM network inhibition [7] 3.01%

C=C(C)CSc1nc2c(c(=O)[nH]c(=O)n2C)n1CCC(C)C
inactive: growth inhibition [1] -17.9% | growth inhibition [2] -22.9% | viability increase [3] -2.5% | viability [4] 80.8% | viability [5] 80.9% | inhibition [6] 1.38% | RAM network inhibition [7] 1.85%

COC(=O)C1=C(C)N(C)C(=O)NC1c1ccc(C)cc1 (stereo not drawn)
inactive: growth inhibition [1] 0.9% | growth inhibition [2] -13.4% | viability increase [3] 0.2% | viability [4] 105% | viability [5] 101% | inhibition [6] 2.69% | RAM network inhibition [7] -0.17%

COc1ccc(-c2cc(N)n(S(=O)(=O)Cc3ccccc3)n2)c(OC)c1
inactive: growth inhibition [1] -2.75% | growth inhibition [2] -12.7% | viability increase [3] 0.27% | viability [4] 101% | viability [5] 96.8% | inhibition [6] 2.42% | RAM network inhibition [7] 5.13%

O=C1CN(C(=O)c2ccc(Br)o2)C(c2ccccc2)c2cc(Br)ccc2N1 (stereo not drawn)
inactive: growth inhibition [1] -9.54% | growth inhibition [2] -12.8% | viability increase [3] -8.1% | viability [4] 58.3% | viability [5] 55.6% | inhibition [6] 4.09% | RAM network inhibition [7] 6.05%

CCn1c(SCC(=O)N2CCCC2)nc2c(c1=O)SC(C)C2 (stereo not drawn)
inactive: growth inhibition [1] -17.4% | growth inhibition [2] -27.5% | viability increase [3] -4.48% | viability [4] 101% | viability [5] 95.6% | inhibition [6] 1.73% | RAM network inhibition [7] 3.14%

CCOCCCNC(=O)Cn1cc2c(n1)CCCC2
inactive: growth inhibition [1] 3.43% | growth inhibition [2] 1.36% | viability increase [3] -0.46% | viability [4] 105% | viability [5] 98.8% | inhibition [6] 1.91% | RAM network inhibition [7] 1.03%

CCOC(=O)C(C)Sc1nc2c(c(=O)[nH]c(=O)n2C)n1Cc1ccc(Cl)cc1 (stereo not drawn)
inactive: growth inhibition [1] -3.52% | growth inhibition [2] 1.73% | viability increase [3] -4.04% | viability [4] 92.6% | viability [5] 91.6% | inhibition [6] -0.265% | RAM network inhibition [7] 2.79%

COc1ccc(S(=O)(=O)N2CCC(C(=O)Nc3cccc(Cl)c3)CC2)cc1OC
inactive: growth inhibition [1] -2.42% | growth inhibition [2] -2.81% | viability increase [3] -3.54% | viability [4] 75.9% | viability [5] 78% | inhibition [6] 0.63% | RAM network inhibition [7] 1.52%

Cc1cc(C(=O)N2CCN(c3ccccn3)CC2)no1
inactive: growth inhibition [1] -1.03% | growth inhibition [2] 0.795% | viability increase [3] 0.33% | viability [4] 109% | viability [5] 102% | inhibition [6] 1.05% | RAM network inhibition [7] 2.86%

COc1ccc(-c2cn3c(C)c(C(=O)N4CCN(c5ccc(OC)cc5)CC4)sc3n2)cc1
inactive: growth inhibition [1] -5.73% | growth inhibition [2] -9.94% | viability increase [3] -1.79% | viability [4] 103% | viability [5] 104% | inhibition [6] 2.58% | RAM network inhibition [7] 3.17%

COc1cccc(C(c2sc3ncnn3c2O)N2CC(C)OC(C)C2)c1 (stereo not drawn)
inactive: growth inhibition [1] 4.48% | growth inhibition [2] -2.31% | viability increase [3] 2.62% | viability [4] 99.1% | viability [5] 95.7% | inhibition [6] 1.34% | RAM network inhibition [7] 2.05%

Cc1cc(C)n(S(=O)(=O)c2cccc(Cl)c2Cl)n1
inactive: growth inhibition [1] -2.69% | growth inhibition [2] -0.205% | viability increase [3] -1.97% | viability [4] 96.8% | viability [5] 93.6% | inhibition [6] 0.73% | RAM network inhibition [7] 2.28%

CCN(CC)S(=O)(=O)c1ccc2c3c(cccc13)C(=O)N2
inactive: growth inhibition [1] -12.1% | growth inhibition [2] -11.4% | viability increase [3] -4.61% | viability [4] 97.1% | viability [5] 96.8% | inhibition [6] 2.06% | RAM network inhibition [7] 4.63%

O=C(O)c1ccc(NS(=O)(=O)c2cccc3cccnc23)cc1
inactive: growth inhibition [1] -2.47% | growth inhibition [2] 7.28% | viability increase [3] -0.56% | viability [4] 102% | viability [5] 94.1% | inhibition [6] 2.25% | RAM network inhibition [7] 1.04%

N#CC1=C(N)Oc2n[nH]c(-c3ccccc3)c2C1c1cccc(OC(=O)N2CCOCC2)c1 (stereo not drawn)
inactive: growth inhibition [1] -12.4% | growth inhibition [2] 2.86% | viability increase [3] -2.68% | viability [4] 97.6% | viability [5] 104% | inhibition [6] 2.34% | RAM network inhibition [7] 5.62%

COc1ccccc1-c1nc2n(n1)C(c1ccccc1Cl)C(C(N)=O)=C(C)N2 (stereo not drawn)
inactive: growth inhibition [1] -11.6% | growth inhibition [2] -6.96% | viability increase [3] -6.22% | viability [4] 91% | viability [5] 85.9% | inhibition [6] -0.085% | RAM network inhibition [7] -1.52%

CCOC(=O)C1Cc2ccccc2C(=O)O1 (stereo not drawn)
inactive: growth inhibition [1] -4.84% | growth inhibition [2] -2.44% | viability increase [3] -0.24% | viability [4] 96.4% | viability [5] 100% | inhibition [6] 0.47% | RAM network inhibition [7] 5.42%

CC1CN(c2ncnc3c2cnn3-c2ccc(Cl)cc2)CC(C)O1 (stereo not drawn)
inactive: growth inhibition [1] -3.73% | growth inhibition [2] -8.06% | viability increase [3] 3.8% | viability [4] 100% | viability [5] 88.4% | inhibition [6] 1.4% | RAM network inhibition [7] 3.95%

COc1ccc(C2C(C(=O)Nc3cc(C)on3)c3ccccc3C(=O)N2C)cc1OC (stereo not drawn)
inactive: growth inhibition [1] -4.48% | growth inhibition [2] 2.73% | viability increase [3] 0.61% | viability [4] 102% | viability [5] 99.4% | inhibition [6] 1.24% | RAM network inhibition [7] 4.64%

COc1ccc(S(=O)(=O)N(CC(=O)Nc2ccc3c(c2)OCO3)c2ccccc2OC)cc1
inactive: growth inhibition [1] -20.4% | growth inhibition [2] -13.9% | viability increase [3] -5.32% | viability [4] 69% | viability [5] 79.8% | inhibition [6] 2.13% | RAM network inhibition [7] 6.05%

c1ccc2c(c1)nc(N1CCOCC1)c1nnnn12
inactive: growth inhibition [1] -7.82% | growth inhibition [2] -4.7% | viability increase [3] -3.18% | viability [4] 109% | viability [5] 103% | inhibition [6] 1.38% | RAM network inhibition [7] 10.4%
